Results on four compounds are retold here after ChEMBL document CHEMBL1156438, “Resolvin D1 and its aspirin-triggered 17R epimer. Stereochemical assignments, anti-inflammatory properties, and enzymatic inactivation” (J Biol Chem, 2007).

By EC50 is commonly meant the midpoint of the concentration-response curve.

SMILES strings stand for the structures. The source made the active and inactive calls. The rule behind the calls is not given here.

The test system of assay [1] is Mus musculus. Kind of assay: Antiinflammatory activity in FVB mouse peritonitis model assessed as reduction in zymosan-induced polymorphonuclear leukocytes infiltration at 10 ng, iv after 4 hrs. On the set-up: scale not given: the % may be the effect or the level left. The format is functional. The gist of the method:
(§1)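 Male FVB mice, 6–8 weeks, isoflurane-anesthetized; compounds as carboxymethyl esters given iv by tail vein in 100 μl saline (0.05–50 μgkg–1 range), then zymosan A 1 mg/ml ip. Peritoneal lavage at 4 h; cells counted after trypan blue, differentials by Wright-Giemsa cytospin; reduction versus saline vehicle plus zymosan; mean ± S.E., n = 3.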

The nature of assay [2]: Antiinflammatory activity in human polymorphonuclear leukocytes assessed as inhibition of n-formylmethionylleucylphenylalanine-stimulated transendothelial migration after 15 mins. The conditions noted are these: 0.25 h.
Assay [3] has as its system Mus musculus. Put plainly: Antiinflammatory activity in FVB mouse peritonitis model assessed as reduction in zymosan-induced polymorphonuclear leukocyte infiltration at 1 ng, iv after 4 hrs. The assay is classed as functional, organism-based. The gist of the method: as §1
In assay [4] the test system is Mus musculus. Kind of assay: Antiinflammatory activity in FVB mouse peritonitis model assessed as reduction in zymosan-induced total leukocyte infiltration at 10 ng, iv after 4 hrs. The format is functional. On the set-up: scale not given: the % may be the effect or the level left. In outline:
as §1

Assay [5] can be described thus: Antiinflammatory activity in human polymorphonuclear leukocytes assessed as inhibition of n-formylmethionylleucylphenylalanine-stimulated transendothelial migration at 1 uM after 15 mins. On the set-up: scale not given: the % may be the effect or the level left. The assay is classed as functional. The gist of the method:
(§2)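 Human PMNs from venous blood (Histopaque 1077/1119 double gradient, NH4Cl lysis, >90% pure) in HBSS pH 7.4, preincubated 15 min at room temperature with 0–1000 nm compound; 10^6 cells added atop HMEC-1 monolayers on Transwell inserts; 100 nm fMLP lower chamber; migration 30 min, 37 °C, quantified by MPO; expressed as % reduction versus untreated PMNs.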

The test system of assay [6] is Mus musculus. Kind of assay: Antiinflammatory activity in FVB mouse peritonitis model assessed as reduction in zymosan-induced polymorphonuclear leukocyte infiltration at 100 ng, iv after 4 hrs. The format is functional. On the set-up: scale not given: the % may be the effect or the level left. The gist of the method: as §1
In assay [7] the test system is Mus musculus. Put plainly: Antiinflammatory activity in iv dosed FVB mouse peritonitis model assessed as reduction in zymosan-induced polymorphonuclear leukocyte infiltration at after 4 hrs. The assay is classed as functional, organism-based.
Assay [8] in a line: Antiinflammatory activity in human polymorphonuclear leukocytes assessed as inhibition of n-formylmethionylleucylphenylalanine-stimulated transendothelial migration at 10 nM after 15 mins. On the set-up: scale not given: the % may be the effect or the level left. The assay is classed as functional. In outline: as §2

With `CC/C=C\C[C@@H](O)/C=C/C=C\C=C\C=C\C(=O)[C@@H](O)C/C=C\CCC(=O)O`, in the assay with Mus musculus [1], the Activity is given as 41%.

Take `CC/C=C\C[C@@H](O)/C=C/C=C\C=C\C=C\[C@@H](O)[C@@H](O)C/C=C\CCC(=O)O`: the EC50 in assay [2] was 30 nM. For the same compound, in the assay on Mus musculus [3], the result was Active. In addition, the Activity is 23% with Mus musculus [4]; 65% in assay [5]; 35% with Mus musculus [6]; “Dose-dependent effect” with Mus musculus [7]; 50% in assay [8].

As to `CC/C=C\C[C@H](O)/C=C/C=C\C=C\C=C\[C@@H](O)[C@@H](O)C/C=C\CCC(=O)O`, the half-maximal effective concentration (EC50) in assay [2] is 30 nM. For the same compound, the outcome in the assay with Mus musculus [3] was Active. The Activity was 8% with Mus musculus [4], 35% with Mus musculus [6], “Dose-dependent effect” in the assay on Mus musculus [7] and 50% in assay [8].

For the compound `CC/C=C\CC(=O)/C=C/C=C\C=C\C=C\[C@@H](O)[C@@H](O)C/C=C\CCC(=O)O`, in the assay on Mus musculus [1], the outcome was inactive.
